Source: ChEMBL document CHEMBL2440038, “Arylthioamides as H2S Donors: l-Cysteine-Activated Releasing Properties and Vascular Effects in Vitro and in Vivo” (ACS Med Chem Lett, 2013)
Active and inactive are the calls of the source. No cut-off for these calls is given here.

How the values were obtained:
Aorta = assay: Inhibition of noradrenaline-induced vasoconstriction in Wistar rat endothelium-denuded thoracic aortic ring at 1 mM after 20 mins; format: functional, tissue-based
Procedure, shortened: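 Endothelium-denuded rat aortic rings preincubated with test agent, NaHS or vehicle, then given cumulative noradrenaline. Contraction expressed as % of a prior response to 60 mM KCl.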

[1] = Activation of KATP channel in HASMC assessed as membrane hyperpolarization at 1 mM using DiBac4(3) dye by spectrofluorimetric analysis relative to LCRK; details: Homo sapiens
Procedure, shortened: (§1)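 Cultured human aortic smooth muscle cells; membrane potential followed as change in relative fluorescence of a potential-sensitive dye. Test agent added at increasing concentrations up to 1 mM. Response expressed as % of maximal hyperpolarization produced by levcromakalim 10 μM (reference KATP opener). Mean with SEM.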

[2] = Induction of H2S release in Tyrode buffer in presence of Wistar rat endothelium-denuded thoracic aortic ring; format: functional; details: TDE = time-dependent effect
Procedure, shortened: (§2)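 Incubation in Tyrode buffer, the medium used for functional tests, with or without rat aortic ring tissue. No L-cysteine or glutathione added. H2S recorded continuously by amperometry; concentration reported 15 min after addition. Mean with SEM.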

[3] = Activation of KATP channel in HASMC assessed as membrane hyperpolarization using DiBac4(3) dye by spectrofluorimetric analysis relative to LCRK; details: Homo sapiens; procedure, shortened: as §1
[4] = Induction of H2S release in PBS buffer 10x at pH 7.4 at 1 mM in presence of glutathione; format: physicochemical; details: pH 7.4, 1000 µM
Procedure, shortened: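 Release measured amperometrically in assay buffer (pH 7.4, 35–37 °C), test agent 1 mM, with reduced glutathione added as the thiol. Continuous H2S–time curves recorded. Mean with SEM.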

[5] = Induction of H2S release in Tyrode buffer after 15 mins; format: physicochemical; details: 0.25 h; procedure, shortened: as §2
Rattus norvegicus = assay: Reduction of systolic blood pressure in rat at 0.1 mg/kg, po (reference value: 102% +/- 1%); format: functional, Artery; design: scale not given: the % may be the effect or the level left

Compound | inhibition (Aorta) | Activity [1] [%] | Activity [2] | Activity [3] | Activity [4] | Activity [5] [µM] | Activity (Rattus norvegicus) [%]
NC(=S)c1ccc(O)cc1 | Active | 79 | tde | Dose-dependent effect | Active | 0.24 | 89
[Na+].[SH-] [SODIUM HYDROSULFIDE] | Active | 52 |  |  |  |  | 91
